Measurements: publication PMC3319156 (Journal of Medicinal Chemistry, 2011)

Tests used:
Tyr705 of Stat3 [1] = target: T1, Tyr705 of Stat3 (Homo sapiens, UniProt P40763); conditions: MDA-MB-468; cited from earlier work
Tyr705 of Stat3 [2] = target: T1, Tyr705 of Stat3; assay: Inhibition of constitutive Stat3 Tyr705 phosphorylation in MDA-MB-468 cells; assay type: cell-based
Procedure, shortened: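 MDA-MB-468 cells (4 × 10^5/well) were grown overnight in DMEM with 10% FCS. Prodrug was given from a 10 mM DMSO stock prepared fresh, for 2 h, or over a time course. After ice-cold PBS washes, cells were lysed (Hepes pH 7.4, Triton X-100, NaF, vanadate, protease inhibitors). 12 µg protein went on 8% SDS-PAGE/PVDF with 5% BSA block. Blots were probed for pStat3 Y705 by ECL, stripped at 50°C, and reprobed for total Stat3.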

Bcl-xL = assay: Expression of downstream gene Bcl-xL in MDA-MB-468 cells; assay type: cell-based; conditions: MDA-MB-468, 5 µM
Stat3 [3] = target: T2, Stat3 (Homo sapiens, UniProt P40763); assay: Constitutive Stat3 phosphorylation in SKOV3ip ovarian cancer cells; assay type: cell-based
Procedure, shortened: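 SKOV3-ip cells were seeded at 3 × 10^5 cells/well in McCoy's 5A medium and handled as for MDA-MB-468. Prodrug was added from a 10 mM DMSO stock made just before use, for 2 h. Cells were lysed in Hepes pH 7.4/Triton X-100 buffer with phosphatase and protease inhibitors. 12 µg protein was run on 8% SDS-PAGE, blotted for pStat3 Y705 by ECL, then stripped and reprobed for total Stat3.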

cyclin D1 [4] = assay: Expression of downstream gene cyclin D1 in MDA-MB-468 cells; assay type: cell-based; conditions: MDA-MB-468, 5 µM
survivin [5] = assay: Expression of survivin in MDA-MB-468 cells; assay type: cell-based; conditions: MDA-MB-468 breast line, data not shown
[6] = system: Tyr861 of the focal adhesion kinase (FAK); assay: Constitutive FAK Tyr861 phosphorylation in MDA-MB-468 cells; assay type: cell-based
Procedure, shortened: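 Constitutive signal, no stimulus: MDA-MB-468 cells were plated overnight in DMEM/10% FCS and given test compound from a 10 mM DMSO stock for 2 h. Cells were lysed in Hepes pH 7.4 detergent buffer with phosphatase and protease inhibitors. Protein was separated by SDS-PAGE, blotted to PVDF, blocked with 5% BSA, and probed for pTyr861 FAK and total FAK.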

pTyr705 Stat3 = pTyr705 Stat3 (Homo sapiens, UniProt P40763); assay type: cell-based; conditions: MDA-MB-468, 5 µM, 2 h
Procedure, shortened: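 MDA-MB-468 cells on slides were given DMSO or 5 µM test compound for 2 h. Cells were fixed in 4% paraformaldehyde, permeabilized with 0.5% Triton X-100 and blocked with 3% BSA. Staining used anti-pTyr705 Stat3 and an Alexa Fluor 594 secondary. Confocal imaging used identical microscope settings throughout.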

Stat3 [7] = target: T2, Stat3; assay: EGF-stimulated Stat3 phosphorylation in MDA-MB-468 cells; assay type: cell-based; conditions: MDA-MB-468, 5 µM, 1.5 h then EGF 30 min
H528 = assay: Growth inhibition of H528 NSCLC cells; assay type: cell-based; conditions: H528, 5–10 µM, data not shown
survivin [8] = assay: Expression of survivin in HCC-827 cells; assay type: cell-based; conditions: HCC-827 lung line, 5 µM
Tyr694 of Stat5 = assay: Stat5 Tyr694 phosphorylation in MDA-MB-468 cells; assay type: cell-based
Ser473 of Akt [9] = assay: Akt Ser473 phosphorylation in HCC-827 NSCLC cells; assay type: cell-based
Stat3 [10] = target: T2, Stat3; assay: IL-6-stimulated Stat3 phosphorylation in HEY ovarian cancer cells; assay type: cell-based; conditions: 1.5 hour exposure then IL-6
Procedure, shortened: (§1)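 Hey, MeWo and A375 cells were seeded at 3 × 10^5 cells/well in RPMI1640 and cultured overnight, with a media change. Cells then received increasing test compound concentrations for 2 h. IL-6 at 10 ng/mL was present for the last 30 min. Lysates were blotted for pStat3 Y705 and total Stat3 as in the constitutive assay.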

Stat3 [11] = target: T2, Stat3; assay: IL-6-stimulated Stat3 phosphorylation in A375 melanoma cells; assay type: cell-based; conditions: A375, 1.5 hour exposure then IL-6
Procedure, shortened: as §1

Stat3 [12] = target: T2, Stat3; assay: IL-6-stimulated Stat3 phosphorylation in MeWo melanoma cells; assay type: cell-based; conditions: 1.5 hour exposure then IL-6
Procedure, shortened: as §1

p38 MAPK = p38 MAPK phosphorylation in HCC-827 NSCLC cells; assay type: cell-based
Tyr701 of Stat1 = target: T3, Tyr701 of Stat1 (Homo sapiens, UniProt P42224); assay: IFNγ-stimulated Stat1 Tyr701 phosphorylation in MDA-MB-468 cells; assay type: cell-based; conditions: MDA-MB-468, 1.5 h then 30 min IFNγ
T3 sequence (P42224 1-750): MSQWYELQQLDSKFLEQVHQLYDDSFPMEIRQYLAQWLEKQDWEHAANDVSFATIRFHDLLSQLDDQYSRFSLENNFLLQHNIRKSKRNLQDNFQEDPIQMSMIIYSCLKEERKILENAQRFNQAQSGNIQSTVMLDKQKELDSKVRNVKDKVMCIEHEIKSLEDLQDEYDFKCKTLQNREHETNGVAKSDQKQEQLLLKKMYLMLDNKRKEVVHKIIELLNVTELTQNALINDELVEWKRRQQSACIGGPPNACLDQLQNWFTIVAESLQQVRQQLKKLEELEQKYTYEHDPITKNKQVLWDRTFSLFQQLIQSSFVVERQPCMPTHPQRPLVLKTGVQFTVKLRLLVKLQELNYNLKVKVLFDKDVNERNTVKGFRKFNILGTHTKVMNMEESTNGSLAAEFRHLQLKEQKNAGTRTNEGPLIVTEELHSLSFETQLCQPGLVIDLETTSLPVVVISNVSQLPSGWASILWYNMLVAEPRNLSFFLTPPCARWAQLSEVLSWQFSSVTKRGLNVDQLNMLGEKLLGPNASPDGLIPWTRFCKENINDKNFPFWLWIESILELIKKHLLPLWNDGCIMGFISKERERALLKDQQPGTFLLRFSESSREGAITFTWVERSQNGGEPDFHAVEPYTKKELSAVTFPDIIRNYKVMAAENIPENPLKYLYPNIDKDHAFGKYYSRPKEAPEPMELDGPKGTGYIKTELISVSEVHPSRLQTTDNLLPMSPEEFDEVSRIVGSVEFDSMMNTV
Procedure, shortened: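 MDA-MB-468 cells were prepared as for the Stat3 assay (plated overnight in DMEM/10% FCS) and exposed to increasing test compound concentrations for 1.5 h. Interferon γ was then added at 25 ng/mL for 30 min. Lysates were run on PAGE, blotted to PVDF, and probed for pTyr701 Stat1 and total Stat1 with chemiluminescent detection.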

MDA-MB-468 cells = assay: Cytotoxicity to MDA-MB-468 cells, MTT assay; assay type: cell-based; conditions: MDA-MB-468, treated daily for three days
Procedure, shortened: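 MDA-MB-468 cells in DMEM with 10% FBS were plated at 1500 cells/well in triplicate, and the medium was changed the next day. Prodrug was dissolved fresh in ethanol to a 10 mM stock, diluted, and added. Further doses went into the same medium at 24 and 48 h, with final ethanol below 1%. Viability was read by MTT.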

cyclin D1 [13] = assay: Expression of cyclin D1 in HCC-827 cells; assay type: cell-based; conditions: HCC-827, 5 µM
Stat3 [14] = target: T2, Stat3; assay: Stat3 phosphorylation in HCC-827 non-small-cell lung cancer cells; assay type: cell-based; conditions: HCC-827, 5 µM
Ser473 of Akt [15] = assay: Akt Ser473 phosphorylation in MDA-MB-468 cells; assay type: cell-based
[16] = MDA-MB-468, 25 µM, two hour treatment
[17] = MDA-MB-468, 2 h treatment, western blot
[18] = MDA-MB-468, single dose of 5 µM
[19] = MDA-MB-468, 5 µM, 1.5 h then EGF 30 min

T2 sequence (P40763 whole entry): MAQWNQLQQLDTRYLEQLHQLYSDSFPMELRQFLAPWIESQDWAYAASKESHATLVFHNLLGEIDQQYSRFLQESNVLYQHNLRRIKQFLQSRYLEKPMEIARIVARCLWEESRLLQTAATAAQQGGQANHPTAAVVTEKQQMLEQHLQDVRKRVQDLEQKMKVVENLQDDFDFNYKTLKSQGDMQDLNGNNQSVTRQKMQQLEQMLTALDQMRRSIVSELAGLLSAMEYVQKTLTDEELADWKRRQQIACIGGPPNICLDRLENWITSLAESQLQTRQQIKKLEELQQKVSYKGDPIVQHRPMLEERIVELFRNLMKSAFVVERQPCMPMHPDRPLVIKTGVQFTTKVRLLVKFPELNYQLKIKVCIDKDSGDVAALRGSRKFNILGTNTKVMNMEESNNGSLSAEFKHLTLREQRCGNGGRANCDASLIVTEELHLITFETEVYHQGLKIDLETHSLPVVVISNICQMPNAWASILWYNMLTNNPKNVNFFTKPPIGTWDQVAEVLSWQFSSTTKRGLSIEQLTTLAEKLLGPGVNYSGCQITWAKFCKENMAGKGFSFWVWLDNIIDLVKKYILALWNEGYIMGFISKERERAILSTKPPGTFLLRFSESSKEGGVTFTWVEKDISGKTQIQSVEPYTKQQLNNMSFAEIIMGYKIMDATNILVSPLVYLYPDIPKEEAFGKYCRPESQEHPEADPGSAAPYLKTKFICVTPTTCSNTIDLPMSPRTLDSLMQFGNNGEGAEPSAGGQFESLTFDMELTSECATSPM
T1 sequence (P40763 whole entry): as above
Chain of pTyr705 Stat3 (P40763 whole entry): as above

For `CC(C)(C)C(=O)OCOP(=O)(OCOC(=O)C(C)(C)C)C(F)(F)c1ccc(/C=C/C(=O)N[C@H]2CCc3cccc4c3N(C2=O)[C@H](C(=O)N[C@@H](CCC(N)=O)C(=O)NCc2ccccc2)C4)cc1` [compound 3], the “concentration that completely inhibited constitutive phosphorylation of Stat3 Tyr705” value (Tyr705 of Stat3 [1]) is listed as 10 µM and the “effect on level of pStat3” value (Tyr705 of Stat3 [2]; MDA-MB-468, 2 h, increasing concentrations) is listed as “reduced the level of pStat3 in a dose-dependent manner”.

In the case of `C/C(=C\C(=O)N[C@H]1CCc2cccc3c2N(C1=O)[C@H](C(=O)N[C@H](C)CCC(N)=O)C3)c1ccc(C(F)(F)P(=O)(OCOC(=O)C(C)(C)C)OCOC(=O)C(C)(C)C)cc1` [compound 34, βMF2Pm(POM2)Cinn-Haic-Apa], the “expression of Bcl-xL” value (Bcl-xL) is reported as “No inhibition”, the “concentration at which constitutively activated Stat3 was completely inhibited” value (Stat3 [3]) is reported as 1 µM and the “expression of cyclin D1” value (cyclin D1 [4]) is reported as “No inhibition”. For the same compound, the expression of survivin (survivin [5]) was “reduced”, the “FAK phosphorylation at high concentration” value [6, 16] was “inhibited phosphorylation” and the “FAK Tyr861 phosphorylation” value ([6]; MDA-MB-468, 2 h treatment) was “no reduction of Tyr861 phosphorylation”. The “concentration at which pStat3 was completely inhibited” value (Tyr705 of Stat3 [2]; [17]) was 0.5 µM, the “concentration with noticeable inhibition of pStat3” value (Tyr705 of Stat3 [2]; [17]) was 0.1 µM and the “time at which pStat3 formation was completely inhibited” value (Tyr705 of Stat3 [2]; [18]) was 30 min. For the same compound, the “time for which complete inhibition of pStat3 was sustained” value (Tyr705 of Stat3 [2]; [18]) was 4 h, the pStat3 nuclear localization (pTyr705 Stat3) was “abrogated nuclear localization” and the “increase in Stat3 phosphorylation induced by EGF” value (Stat3 [7]) was “completely inhibited”. For the same compound, the inhibition (H528) was under 20%, the expression of survivin (survivin [8]) was “reduced” and the Stat5 phosphorylation (Tyr694 of Stat5; [19]) was “not inhibited”. The “Stat5 phosphorylation at high concentration” value (Tyr694 of Stat5; [16]) was “inhibited phosphorylation”, the “phosphorylation of Ser473 of Akt” value (Ser473 of Akt [9]) was “no effect” and the “IL-6-induced pStat3 formation” value (Stat3 [10]) was “inhibited pStat3 formation”. The “IL-6-induced pStat3 formation” value (Stat3 [11]) was “inhibited pStat3 formation”, the “IL-6-induced pStat3 formation” value (Stat3 [12]) was “inhibited pStat3 formation” and the “phosphorylation of p38 MAPK” value (p38 MAPK) was “no effect”. For the same compound, the “concentration of complete inhibition of Stat1 phosphorylation” value (Tyr701 of Stat1) was 5 µM, the “survival curves with daily dosing compared with single dose” value (MDA-MB-468 cells) was “little change in the survival curves” and the “expression of cyclin D1” value (cyclin D1 [13]) was “not inhibited”. The “duration of pStat3 inhibition” value (Stat3 [14]) was “at least 4 h”, the “pStat3 level at 24 h” value (Stat3 [14]; 24 h) was “had not returned to pretreatment levels” and the “Akt Ser473 phosphorylation” value (Ser473 of Akt [15]; [19]) was “do not inhibit Akt phosphorylation”. The “Akt phosphorylation at high concentration” value (Ser473 of Akt [15]; [16]) was “inhibited phosphorylation”.
